Reference: ChEMBL document CHEMBL2034949, “Small Molecule Inhibitors of Regulator of G Protein Signalling (RGS) Proteins” (ACS Med Chem Lett, 2012)
Active and inactive are the calls of the source. The rule behind the calls is not given here.

Key:
[1] = Selectivity ratio of IC50 for RGS8 to IC50 RGS4
[2] = Aqueous solubility of the compound at 500 uM; format: physicochemical; settings: buffer
[3] = target: Muscarinic acetylcholine receptor M3 (Homo sapiens) (UniProt P20309); assay: Activity at human muscarinic M3 receptor expressed in HEK293T cells assessed as increase in carbachol-induced intracellular calcium level at 10 uM after 30 to 45 mins by fluorimetry; format: functional, cell-based; settings: HEK-293T
Chain of Muscarinic acetylcholine receptor M3 (Homo sapiens) (P20309 whole entry, looked up): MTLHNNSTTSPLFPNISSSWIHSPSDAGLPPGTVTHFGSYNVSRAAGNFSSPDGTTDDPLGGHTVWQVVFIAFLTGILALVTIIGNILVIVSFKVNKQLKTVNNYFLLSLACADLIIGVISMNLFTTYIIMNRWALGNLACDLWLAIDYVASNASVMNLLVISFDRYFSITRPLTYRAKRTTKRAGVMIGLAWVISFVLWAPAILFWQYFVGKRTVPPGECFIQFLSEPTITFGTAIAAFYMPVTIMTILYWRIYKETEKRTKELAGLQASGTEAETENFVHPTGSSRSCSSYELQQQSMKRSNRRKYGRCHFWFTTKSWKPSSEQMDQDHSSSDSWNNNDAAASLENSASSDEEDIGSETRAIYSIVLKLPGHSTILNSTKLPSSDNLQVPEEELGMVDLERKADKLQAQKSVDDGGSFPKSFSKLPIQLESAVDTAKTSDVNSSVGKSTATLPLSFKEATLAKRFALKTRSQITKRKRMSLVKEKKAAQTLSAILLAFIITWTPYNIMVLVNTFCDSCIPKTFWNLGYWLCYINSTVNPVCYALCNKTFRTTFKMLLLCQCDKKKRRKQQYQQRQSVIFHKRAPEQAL
In short: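 HEK-293 cells stably expressing human M3 muscarinic receptor, plated overnight, loaded with Fluo4-NW for 30 min at 37 °C. Compound added at 10 uM final in 1% DMSO; baseline fluorescence read after 30-45 min, then carbachol injected (10 nM final). Intracellular Ca++ rise expressed as percent of baseline; triplicate determinations, DMSO control n=16.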

[4] = target: Regulator of G-protein signaling 4 (Homo sapiens, UniProt P49798); assay: Inhibition of RGS4 interaction with Galpha0 protein by flow cytometry protein interaction assay
Chain of Regulator of G-protein signaling 4 (P49798 whole entry): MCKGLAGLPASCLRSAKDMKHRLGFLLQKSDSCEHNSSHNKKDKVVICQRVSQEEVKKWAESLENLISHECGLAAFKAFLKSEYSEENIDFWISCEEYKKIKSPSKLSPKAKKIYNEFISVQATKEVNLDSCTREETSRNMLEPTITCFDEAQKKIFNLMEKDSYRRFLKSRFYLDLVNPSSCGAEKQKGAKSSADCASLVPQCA
In short: (§1)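 Inhibition of Gαo binding to RGS4 or RGS8. IC50 taken as the average of two independent experiments.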

[5] = target: T1, Regulator of G-protein signaling 8 (Homo sapiens, UniProt P57771); assay: Inhibition of RGS8 interaction with Galpha0 protein by flow cytometry protein interaction assay; in short: as §1
T1 sequence (P57771 whole entry): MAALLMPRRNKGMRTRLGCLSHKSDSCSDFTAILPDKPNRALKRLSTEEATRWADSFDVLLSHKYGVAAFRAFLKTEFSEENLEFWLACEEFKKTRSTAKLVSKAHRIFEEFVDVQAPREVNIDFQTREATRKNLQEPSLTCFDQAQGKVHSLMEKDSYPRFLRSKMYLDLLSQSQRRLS

SMILES	Ratio IC50 [1]	also measured
Cc1cccc(-n2sc(=O)n(Cc3ccc(F)cc3)c2=O)c1	59	
Cc1ccc(-n2sc(=O)n(Cc3ccc(Cl)cc3)c2=O)cc1	2170	
Cc1ccc(Cn2c(=O)sn(-c3ccc(C)cc3)c2=O)cc1	1340	
CCCCn1c(=O)sn(CC)c1=O		Activity [3]: inactive; solubility [2]: soluble
O=c1sn(-c2ccccc2)c(=O)n1Cc1ccccc1	239	
Cc1cccc(-n2sc(=O)n(Cc3ccccc3)c2=O)c1	558	
O=c1sn(-c2cccc(Cl)c2)c(=O)n1Cc1ccc(F)cc1	245	
O=c1sn(-c2ccc(Cl)cc2)c(=O)n1Cc1ccccc1	183	
Cc1ccc(Cn2sc(=O)n(Cc3ccccc3)c2=O)cc1	2840	
O=c1sn(-c2cccc(C(F)(F)F)c2)c(=O)n1Cc1ccc(F)cc1	204	
COc1ccc(Cn2c(=O)sn(-c3ccc(C)cc3)c2=O)cc1	1780	IC50 [4]: 0.176 µM
O=c1sn(-c2ccc(Cl)cc2)c(=O)n1Cc1ccc(F)cc1	564	
O=c1sn(-c2cccc(C(F)(F)F)c2)c(=O)n1Cc1ccccc1	286	
COc1ccc(-n2sc(=O)n(Cc3ccc(F)cc3)c2=O)cc1	1050	
O=c1sn(-c2ccc(Cl)c(Cl)c2)c(=O)n1Cc1ccccc1	149	
Cc1ccc(-n2sc(=O)n(Cc3cccc(C)c3)c2=O)cc1	679	
O=c1sn(-c2ccccc2)c(=O)n1Cc1ccc(F)cc1	380	
O=c1sn(-c2cccc(Cl)c2)c(=O)n1Cc1ccccc1	335	
Cc1ccc(-n2sc(=O)n(Cc3ccccc3)c2=O)cc1	519	
Cc1ccc(CN2C(=O)CN(c3ccc(C)cc3)C2=O)cc1		IC50 [4]: > 100 µM; IC50 [5]: > 100 µM
Cc1ccc(Cn2sc(=O)n(Cc3ccc(F)cc3)c2=O)cc1	3090	
COc1ccc(-n2sc(=O)n(Cc3ccccc3)c2=O)cc1	515	
Cc1ccc(-n2sc(=O)n(Cc3ccc(F)cc3)c2=O)cc1	366	IC50 [4]: 0.0301 µM; IC50 [5]: 11 µM; Activity [3]: Active
Cc1ccc(-n2sc(=O)n(Cc3cccc(Cl)c3)c2=O)cc1	1000	
O=c1sn(-c2ccc(Cl)c(Cl)c2)c(=O)n1Cc1ccc(F)cc1	481	
Cc1ccc(-n2sc(=O)n(Cc3ccc(Cl)c(Cl)c3)c2=O)cc1	460	

Further lines, with some results ahead:

Ratio IC50 [1]	SMILES	also measured
1210	CCCCn1sc(=O)n(C)c1=O	solubility [2]: soluble
1660	CCn1sc(=O)n(C)c1=O	solubility [2]: soluble
2540	CCCCn1sc(=O)n(CC(C)C)c1=O	solubility [2]: soluble
665	CCn1sc(=O)n(CCOC)c1=O	Activity [3]: inactive
445	Cc1ccc(-n2sc(=O)n(C)c2=O)cc1	
4110	CCCCn1sc(=O)n(CCCC)c1=O	solubility [2]: soluble
550	Cc1ccc(-n2sc(=O)n(CC(C)C)c2=O)cc1	
2020	Cn1c(=O)sn(C(C)(C)C)c1=O	solubility [2]: soluble
842	CCn1sc(=O)n(Cc2ccc(F)cc2)c1=O	
2220	CCCCn1c(=O)sn(C(C)(C)C)c1=O	solubility [2]: soluble
2680	CCn1sc(=O)n(CC(C)C)c1=O	solubility [2]: soluble
6660	CC(C)Cn1c(=O)sn(C(C)(C)C)c1=O	solubility [2]: soluble
483	CCCCn1c(=O)sn(-c2ccc(C)cc2)c1=O	
2020	CCCCn1sc(=O)n(Cc2ccc(F)cc2)c1=O	
